NSD2 inh: blocks human histone methyltransferase NSD2 | O96028 | NSD2 peptide methylation, AlphaScreen, 120 min | inhibition, % at 12.5 µM | 310,000 tested, 0.54% active; in the data active means inhibition above about 50%
Target sequence (O96028 whole entry, looked up): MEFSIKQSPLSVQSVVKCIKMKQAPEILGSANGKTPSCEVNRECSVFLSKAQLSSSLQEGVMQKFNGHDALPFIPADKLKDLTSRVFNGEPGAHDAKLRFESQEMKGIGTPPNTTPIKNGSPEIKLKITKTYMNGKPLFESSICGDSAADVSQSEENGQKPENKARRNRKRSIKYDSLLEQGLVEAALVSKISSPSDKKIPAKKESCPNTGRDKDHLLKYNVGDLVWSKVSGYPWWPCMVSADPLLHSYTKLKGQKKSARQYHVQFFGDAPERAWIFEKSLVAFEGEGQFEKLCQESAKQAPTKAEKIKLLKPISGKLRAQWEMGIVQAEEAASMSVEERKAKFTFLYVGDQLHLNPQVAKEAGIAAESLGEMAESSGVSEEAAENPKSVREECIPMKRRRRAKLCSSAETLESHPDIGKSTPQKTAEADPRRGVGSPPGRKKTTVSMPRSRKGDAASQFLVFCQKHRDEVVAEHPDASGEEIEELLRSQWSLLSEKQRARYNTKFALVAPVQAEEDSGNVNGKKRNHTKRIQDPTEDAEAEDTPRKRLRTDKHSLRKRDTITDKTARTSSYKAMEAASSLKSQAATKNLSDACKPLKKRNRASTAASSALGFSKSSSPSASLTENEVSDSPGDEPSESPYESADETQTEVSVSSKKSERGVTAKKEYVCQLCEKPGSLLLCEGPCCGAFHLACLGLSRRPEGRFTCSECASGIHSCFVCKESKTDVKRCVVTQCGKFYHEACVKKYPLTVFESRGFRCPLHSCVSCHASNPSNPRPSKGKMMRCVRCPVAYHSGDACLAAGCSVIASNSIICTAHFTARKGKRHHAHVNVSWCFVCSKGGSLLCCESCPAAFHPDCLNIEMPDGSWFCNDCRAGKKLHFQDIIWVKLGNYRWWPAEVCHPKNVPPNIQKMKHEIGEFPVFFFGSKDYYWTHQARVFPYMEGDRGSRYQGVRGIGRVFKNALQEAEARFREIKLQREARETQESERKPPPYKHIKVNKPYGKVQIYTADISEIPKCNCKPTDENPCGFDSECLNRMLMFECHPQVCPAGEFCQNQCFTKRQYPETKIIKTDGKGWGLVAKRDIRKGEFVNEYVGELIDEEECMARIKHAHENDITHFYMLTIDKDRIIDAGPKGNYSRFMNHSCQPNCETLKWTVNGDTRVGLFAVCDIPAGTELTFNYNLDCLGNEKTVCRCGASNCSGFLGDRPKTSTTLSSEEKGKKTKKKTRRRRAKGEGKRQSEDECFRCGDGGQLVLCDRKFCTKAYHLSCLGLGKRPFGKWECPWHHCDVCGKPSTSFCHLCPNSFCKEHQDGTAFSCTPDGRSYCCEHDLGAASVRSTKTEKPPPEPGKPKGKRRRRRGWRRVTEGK
UBC9 SUMO inh: SUMOylation inhibition. P63279. HTRF SUMOylation assay, SAE1/SAE2 + UBC9, in vitro. inhibition, % at 35 µM. 290,000 tested, 0.36% active. AID 2006; in the data active means inhibition above about 50%, passing the limit was not always enough
TDP2 inh: TDP2 (human) inhibition, absorbance primary screen. O95551. recombinant TDP2, T5PNP hydrolysis, p-nitrophenol absorbance 415 nm. inhibition, % at 12.8 µM. 370,000 tested, 0.34% active. AID 720702;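 active means inhibition above the mean of all tested compounds plus 3 SD, set per campaign, cut at about 25% in these data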;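 further: 0% = DMSO with enzyme and 100% = buffer with substrate but no TDP2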
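test system = human TDP2 enzyme | input = TDP2 enzyme at 120 nM final | medium = 50 mM Tris-HCl pH 7.5 with Mg2+, KCl, DTT, BSA | also added = T5PNP substrate, 5 mM | times = 2 h at 37 °C | technique = epi absorbance | benchmarks = high control without enzyme, low control DMSO plus TDP2 | replication = each compound tested once, singlicate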
CTSL1 counter: blocks F. hepatica cathepsin L1 in PFM18AAP counter-screen | 300,000 tested, 0.49% active | inhibition, % at 5.96 µM | recombinant F. hepatica cathepsin L1, Z-Leu-Arg-MCA fluorescence;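 active means inhibition above the mean of all tested compounds plus 3 SD, set per screening campaign, cut at about 17% in these data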;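 further: 0% = plate median of test compound wells and 100% = 1 µM Z-Phe-Ala-diazomethylketone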
* hit, by the source's call; nt = not tested or not shown; + = active, no number. Shown are actives, neighbours in structure and some others; about 1.2% of the full set was active somewhere.

SMILES	NSD2 inh	UBC9 SUMO inh	TDP2 inh	CTSL1 counter
CC1=Nc2ccccc2/C1=C/c1nc(-c2ccc(C)s2)oc1O	-1	12	-7	25*
Cc1cc[n+](C2=C([O-])c3ccccc3C(=O)/C2=N\S(=O)(=O)c2cccs2)cc1C	12	29	0	27*
S=C(Nc1ccc2nccnc2c1)N1CCOCC1	11	89*	-13	-1
COc1ccc(CNC(=S)Nc2ccc(S(N)(=O)=O)cc2)cc1	-1	17	43*	-2
N#C/C(=C\c1ccc(C(=O)O)cc1)c1nc2sc3c(c2c(=O)[nH]1)CCCC3	nt	60*	4	nt
CCN(CC)S(=O)(=O)c1ccc(N2CCCC2)c(NC(=O)CC(C)(C)C)c1	0	10	3	20*
CC(C)(C)c1ccc(/C=N/NC(=S)Nc2cccnc2)cc1	nt	6	nt	-1
CC1(C(=O)NS(=O)(=O)c2ccc3c(c2)CCO3)CCN1C(=O)CCC1CCCC1 (configuration not stated)	-1	nt	-3	nt
CCCCc1c(-c2ccccc2OC)ncn1Cc1ccc(OC)cc1	nt	nt	3	nt
O=C(CSc1nnnn1-c1ccccc1)CSc1nnnn1-c1ccccc1	-1	19	6	22*
CC(=O)c1ccccc1NC(=O)CN1C(=O)CS/C1=C\c1nc(-c2ccc(C)cc2)cs1	-3	5	-6	18*
CCC(=O)N(C1=C(NC)C(=O)c2ccccc2C1=O)C(C)C	nt	32	6	6
N=C1/C(=C\c2ccc(SCc3ccccc3)o2)C(=O)N=C2SC(CC(=O)N3CCOCC3)=NN12	2	11	5	0
COc1ccc(-c2c[nH]c(=O)[nH]c2=O)cc1OC	-2	3	-1	-1
CC(C)[C@H](NC(=O)c1ccco1)C(=O)N1CCC[C@H]1C(=O)NCc1ccccc1	nt	nt	6	nt
O=C(NCc1ccccc1)[C@@H]1CCCN1C(=O)[C@H]1CCCN1C(=O)c1ccc(F)c(C(F)(F)F)c1	nt	nt	-7	nt
CC(=O)Oc1oc(-c2ccccc2)nc1/C=N/c1ccccn1	2	12	6	26*
CC(C)(CO)NC(=O)c1ccc2nc(Cc3cccc(Cl)c3)oc2c1	-1	-2	9	-2
CC(C)CNC(=O)CSc1nc2scc(-c3ccccc3)c2c(=O)[nH]1	-1	10	-2	2
O=C(O)c1ccc(Cl)c(S(=O)(=O)N(Cc2ccccc2)c2ccccc2)c1	1	18	20	0
Cc1occc1C(=O)NNC(=S)NCc1ccc(Cl)cc1	0	15	2	1
COc1ccccc1NC(=O)c1sc2ncn(CC(=O)Nc3ccccc3)c(=O)c2c1C	-1	51*	0	4
Nc1[nH]c(C(=O)c2ccccc2)c(-c2ccc3ccccc3c2)c1C(=O)NCc1ccc(F)cc1	nt	nt	-2	nt
Cc1ccc([N+](=O)[O-])cc1NC(=S)NCCc1ccccc1	3	-5	-9	58*
CC(=O)Nc1ccc(C(=O)OCC(=O)NC2CCCCCC2)cc1	0	nt	14	nt
SMILES	NSD2 inh	UBC9 SUMO inh	TDP2 inh	CTSL1 counter
COc1ccc(C(O)c2ncc(-c3cccc(F)c3)[nH]2)cc1F (configuration not stated)	3	nt	6	nt
COc1ccccc1N1CCN(C(=O)c2cc3ccccc3[nH]2)CC1	1	2	-1	18*
CCOC(=O)/C=C/C(=O)Nc1ccc(-c2nnc3n2CCCCC3)cc1	2	14	0	37*
Cc1cccc(-n2ncc3c2CCCC3NC(=O)CCN2CCCO2)c1C (configuration not stated)	-2	11	6	-2
COC(=O)Nc1ccc([N+](=O)[O-])cc1OC	-1	-4	23	1
COCCCNC(=O)C1CCN(C(=O)c2oc3cc4sc(N(C)C)nc4cc3c2C)CC1	-4	41	3	-4
CC(C)CC(NC(=O)/C(=C/c1ccco1)NC(=O)c1ccc(Br)o1)C(=O)O (configuration not stated)	2	-7	-5	23*
O=C(CNC(=O)c1cccc(F)c1)OCc1cc(=O)n2cc(Br)ccc2n1	-1	6	11	17*
COC1=C(Nc2ccccc2)C(=O)c2ccccc2C1=O	75*	78	21	-2
Cc1c(NC(=O)CSCc2ccc(Cl)cc2Cl)cccc1C(=O)O	-3	11	-17	19*
Cc1ccc(NC(=O)c2sc(C)nc2C)c(C)c1	-2	-5	8	18*
Nc1cccc2[nH]c(C(F)(F)F)nc12	15	-3	32*	-1
C[C@H]1COc2cccc(N3CCCC3)c2S(=O)(=O)N1	nt	nt	-6	nt
Cc1ccccc1S(=O)(=O)N1CCCc2nc(C)c(C)cc21	-2	nt	2	nt
O=C(NCCC1=CCCCC1)C(=O)NCc1ccccc1Cl	-4	-1	2	8
CCN(c1ccccc1)c1nc(C#N)nc(N(CC)c2ccccc2)n1	-3	-18	-1	30*
COc1ccc(NC(=O)N2CCN(CCC#N)CC2)cc1	-3	-5	2	17*
CCN(Cc1ccncc1)C(=O)c1cccc(S(=O)(=O)N(C)c2ccccc2)c1	0	nt	nt	nt
COc1ccc(C2C3=C(CCCC3=O)Nc3c(-c4ccccc4)c(C)nn32)cc1 (configuration not stated)	0	51*	nt	6
COC(=O)[C@]12C=CCN1[C@@H](c1ccc(OC)c(OC)c1)c1c(c3ccccc3n1S(=O)(=O)c1ccc(C)cc1)C2	nt	nt	-5	nt
C=CCN1C(=O)[C@@H](CC(=O)NCc2cccc3ccccc23)[C@]2(C(=O)OCC)CCCCC/C=C/12	nt	nt	-8	nt
CCCCNC(=O)Oc1c(Br)cc2sc(=O)oc2c1Br	nt	92	nt	23*
CCc1nnc(NC(=O)CSc2sc3c(O)cc(=O)[nH]c3c2C#N)s1	nt	34	25*	-4
COc1ccc(CN2[C@@H](CC(C)=O)c3cc(C(F)(F)F)ccc3S2(=O)=O)cc1	nt	nt	3	17*

High-throughput results deposited in PubChem BioAssay by several laboratories.
